Among the data in ChEMBL document CHEMBL1150361, “Inhibitors of tubulin polymerization: synthesis and biological evaluation of hybrids of vindoline, anhydrovinblastine and vinorelbine with thiocolchicine, podophyllotoxin and baccatin III” (2008) are Activity values, retold here.

Calls of active or inactive are those of the source. The rule behind the calls is not given here.

The subject of assay [1] is A549. Put plainly: Cytotoxicity against human A549 cells after 24 hrs by MTS assay. It counts as functional, cell-based. The procedure, abridged: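 A549 cells seeded at 10³ cells/well, allowed to attach 24 h, then exposed to drug prepared in medium at 1, 10 or 100 µM for 24 h. MTS/PES reagent added, 1 h at 37 °C, absorbance read at 490 nm. Quintuplicate wells; viability expressed as percentage of control.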
(In general: Tetrazolium assays rely on reduction of a dye to a coloured formazan, in cell work by metabolically active cells.)

A further assay concerns the target Tubulin (Sus scrofa) (UniProt P02554+P02550). In words: Inhibition of pig brain tubulin polymerization at 10 uM. The procedure, abridged: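 Tubulin purified from porcine brain by three warm-cold cycles plus anion-exchange to remove MAPs. Tubulin at 2.7 mg/ml was preincubated with drug (final 10 µM, 0.2% DMSO) in GTP-free K-Pipes pH 6.9 buffer with 10% glycerol, 15 min at 37 °C. Then 1 mM GTP was added and the mix held 30 min at 37 °C. Polymer and soluble fractions were separated at 30,000g and run on SDS-PAGE with Coomassie staining; densitometry; unpaired t-test.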

Assay [2] has as its system A549. In words: Cell cycle arrest in human A549 cells assessed as accumulation at G2/M phase at 10 uM at 24 hrs. It counts as functional. The procedure, abridged:
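A549 human lung carcinoma cells were grown in E-MEM with 10% FBS, 2 mM L-glutamine, penicillin and non-essential amino acids at 37 °C, 5% CO2. Cells were seeded at 10⁵–2·10⁵ per well, attached 24 h, then drug-treated (DMSO vehicle control) for 24 h at 37 °C. They were harvested by trypsin, stained for DNA with the CycleTEST PLUS kit, and analysed by flow cytometry for G2/M fraction.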

The test system of assay [3] is A549. Put plainly: Cytotoxicity against human A549 cells at 10 uM after 24 hrs […]. It counts as functional, cell-based.

Sequence of Tubulin (Sus scrofa) (P02550 whole entry, looked up): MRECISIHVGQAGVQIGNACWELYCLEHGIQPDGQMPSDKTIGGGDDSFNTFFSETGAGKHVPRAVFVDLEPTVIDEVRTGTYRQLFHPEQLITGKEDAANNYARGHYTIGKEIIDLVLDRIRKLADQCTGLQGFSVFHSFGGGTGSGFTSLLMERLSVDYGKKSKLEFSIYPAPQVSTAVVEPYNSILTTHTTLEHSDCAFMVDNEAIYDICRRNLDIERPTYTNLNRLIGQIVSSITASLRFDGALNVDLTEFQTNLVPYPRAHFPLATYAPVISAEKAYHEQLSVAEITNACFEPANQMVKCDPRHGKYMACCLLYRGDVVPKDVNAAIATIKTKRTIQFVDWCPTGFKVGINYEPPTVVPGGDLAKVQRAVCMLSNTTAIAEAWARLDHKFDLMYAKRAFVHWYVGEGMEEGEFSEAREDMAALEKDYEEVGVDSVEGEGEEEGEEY
Sequence of Tubulin (Sus scrofa) (P02554 whole entry, looked up): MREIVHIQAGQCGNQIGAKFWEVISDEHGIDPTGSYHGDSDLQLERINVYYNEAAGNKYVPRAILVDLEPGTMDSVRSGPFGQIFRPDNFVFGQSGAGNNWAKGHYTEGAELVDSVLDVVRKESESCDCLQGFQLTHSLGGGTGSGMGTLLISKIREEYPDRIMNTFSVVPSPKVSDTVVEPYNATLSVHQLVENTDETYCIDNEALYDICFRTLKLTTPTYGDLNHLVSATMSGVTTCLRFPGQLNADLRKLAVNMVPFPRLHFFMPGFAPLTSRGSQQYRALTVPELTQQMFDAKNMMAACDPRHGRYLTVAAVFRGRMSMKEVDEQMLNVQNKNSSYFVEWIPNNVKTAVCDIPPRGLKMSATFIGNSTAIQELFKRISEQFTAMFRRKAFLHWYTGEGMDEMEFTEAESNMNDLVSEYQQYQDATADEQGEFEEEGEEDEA

Turning to `CC[C@]12C=CCN3CC[C@@]4(c5ccc(OC)cc5N(C)[C@H]4[C@@](O)(C(=O)OC)[C@@H]1OC(=O)CCC(=O)OC1C[C@@]4(O)[C@@H](OC(=O)c5ccccc5)[C@@H]5[C@]6(OC(C)=O)CO[C@@H]6C[C@H](O[Si](CC)(CC)CC)[C@@]5(C)C(=O)[C@H](OC(C)=O)C(=C1C)C4(C)C)[C@@H]32` (some centres not stated), the result in the assay on A549 [1] was Active.

As to `CC[C@]12C=CCN3CC[C@@]4(c5ccc(OC)cc5N(C)[C@H]4[C@@](O)(C(=O)OC)[C@@H]1OC(=O)CCC(=O)N[C@H]1CCc4cc(OC)c(OC)c(OC)c4-c4ccc(SC)c(=O)cc41)[C@@H]32`, the result on Tubulin (Sus scrofa) and with A549 [1] was Active. Further, in the assay with A549 [2], the Activity was 74%.

With `CC[C@]12C=CCN3CC[C@@]4(c5ccc(OC)cc5N(C)[C@H]4[C@@](O)(C(=O)OC)[C@@H]1OC(=O)CCC(=O)O[C@H]1c4cc5c(cc4[C@@H](c4cc(OC)c(OC)c(OC)c4)[C@H]4C(=O)OC[C@@H]41)OCO5)[C@@H]32`, the outcome in the assay on A549 [1] was Active.

Turning to `CCC1=C[C@H]2CN(C1)Cc1c([nH]c3ccccc13)[C@@](C(=O)OC)(c1cc3c(cc1OC)N(C)[C@H]1[C@@](O)(C(=O)OC)[C@H](OC(=O)CCC(=O)N[C@H]4CCc5cc(OC)c(OC)c(OC)c5-c5ccc(SC)c(=O)cc54)[C@]4(CC)C=CCN5CC[C@]31[C@@H]54)C2`, the result in the assay with A549 [1] was Active.

As to `CC[C@]12C=CCN3CC[C@@]4(c5ccc(OC)cc5N(C)[C@H]4[C@@](O)(C(=O)OC)[C@@H]1OC(=O)CCCCCCCCC(=O)OC1C[C@@]4(O)[C@@H](OC(=O)c5ccccc5)[C@@H]5[C@]6(OC(C)=O)CO[C@@H]6C[C@H](O[Si](CC)(CC)CC)[C@@]5(C)C(=O)[C@H](OC(C)=O)C(=C1C)C4(C)C)[C@@H]32` (some centres not stated), the outcome on Tubulin (Sus scrofa) and in the assay with A549 [1] was Active.

For `CC[C@]12C=CCN3CC[C@@]4(c5ccc(OC)cc5N(C)[C@H]4[C@@](O)(C(=O)OC)[C@@H]1OC(=O)CCCCCCCCC(=O)O[C@H]1c4cc5c(cc4[C@@H](c4cc(OC)c(OC)c(OC)c4)[C@H]4C(=O)OC[C@@H]41)OCO5)[C@@H]32`, the result with A549 [1] was Active.

In the case of `CCC1=C[C@H]2CN(C1)Cc1c([nH]c3ccccc13)[C@@](C(=O)OC)(c1cc3c(cc1OC)N(C)[C@H]1[C@@](O)(C(=O)OC)[C@H](OC(=O)CCC(=O)O[C@H]4c5cc6c(cc5[C@@H](c5cc(OC)c(OC)c(OC)c5)[C@H]5C(=O)OC[C@@H]54)OCO6)[C@]4(CC)C=CCN5CC[C@]31[C@@H]54)C2`, the result in the assay on A549 [1] and in the assay with A549 [3] was Active.

Regarding `CC[C@]12C=CCN3CC[C@@]4(c5ccc(OC)cc5N(C)[C@H]4[C@@](O)(C(=O)OC)[C@@H]1OC(=O)CCCCCCCCC(=O)N[C@H]1CCc4cc(OC)c(OC)c(OC)c4-c4ccc(SC)c(=O)cc41)[C@@H]32`, in the assay with A549 [1], the outcome was Active.
